# Reference: ChEMBL document CHEMBL2146467, “Generation and exploration of new classes of antitubercular agents: The optimization of oxazolines, oxazoles, thiazolines, thiazoles to imidazo[1,2-a]pyridines and isomeric 5,6-fused scaffolds” (Bioorg Med Chem, 2012)
# Experiments:
# [1] = tested on: Mycobacterium tuberculosis; experiment: Antimycobacterial activity against Mycobacterium tuberculosis H37Rv ATCC 27294 culture in GAS media after 7 days by microplate alamar blue assay; format: functional; details: H37Rv ATCC 27294, 168 h
# Method in brief: (§1)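 Replicating Mtb H37Rv. The MIC is the concentration that inhibits growth of 90% of organisms. Media by line: GAS is glycerol-alanine-salts. GAST is iron-deficient glycerol-alanine-salts with Tween 80. 7H12 is 7H9 broth base with BSA, casein hydrolysate, catalase and palmitic acid. Values are reported in μM.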
# [2] = tested on: Mycobacterium tuberculosis; experiment: Antimycobacterial activity against Mycobacterium tuberculosis H37Rv ATCC 27294 culture in GAST media after 7 days by microplate alamar blue assay; format: functional; details: H37Rv ATCC 27294, 168 h; method in brief: as §1
# [3] = Metabolic stability in Sprague-Dawley rat liver microsomes assessed as compound remaining at 20 uM after 15 mins by LC/MS analysis; format: ADME, Microsome; details: read-out: Stability
# [4] = Chemical stability in simulated gastric fluid assessed as compound remaining at 50 uM after 15 mins by LC/MS analysis; format: physicochemical; details: read-out: Stability
# [5] = tested on: Mycobacterium tuberculosis; experiment: Antimycobacterial activity against Mycobacterium tuberculosis H37Rv ATCC 27294 culture in 7H12 media after 7 days by microplate alamar blue assay; format: functional; details: H37Rv ATCC 27294, 168 h; method in brief: as §1
# Vero = experiment: Cytotoxicity against african green monkey Vero cells after 72 hrs by CellTiter assay; format: cell-based; details: Chlorocebus sabaeus
SMILES,MIC90 [1],MIC90 [2],"remaining at 0.25 h, 20 µM [3]","remaining at 0.25 h, 50 µM [4]",MIC90 [5],IC50 (Vero)
CCOC(=O)c1c(-c2ccccc2)nc2ccc(Cl)cn12,63.1 µM,> 128 µM,–,–,–,–
CCOC(=O)c1c(-c2ccccc2)nc2ccccn12,86.5 µM,68.2 µM,–,–,–,–
O=C(OCc1ccccc1)[C@@H]1COC(c2ccc(F)c([N+](=O)[O-])c2)=N1,–,–,11.3%,0.6%,–,–
O=C(OCc1ccccc1)[C@@H]1COC(c2ccccc2OCc2ccccc2)=N1,–,–,5.2%,0.8%,–,–
O=C(OCc1ccccc1)c1coc(-c2ccccc2OCc2ccccc2)n1,–,–,3.5%,2.9%,–,–
COc1ccc(-c2nc(C(=O)OCc3ccccc3)co2)cc1,–,–,11.8%,2.1%,–,–
O=C(OCc1ccccc1)c1coc(-c2ccc(F)c([N+](=O)[O-])c2)n1,–,–,10.9%,0.9%,–,–
O=C(OCc1ccccc1)c1coc(-c2ccccc2Cl)n1,–,–,7.9%,1.1%,–,–
CCOC(=O)c1c(C)nc2cc(C)ccn12,65.1 µM,64.1 µM,–,–,–,–
CCOC(=O)c1c(-c2ccccc2)nc2cc(C)ccn12,55.1 µM,71.3 µM,–,–,–,–
CCOC(=O)c1c(C)nc2cc(C)cc(C)n12,> 79.5 µM,> 72.9 µM,–,–,–,–
CCOC(=O)c1nc(-c2ccccc2)sc1C(C)=O,63 µM,124 µM,–,–,–,–
COc1ccccc1CNC(=O)c1c(C)nc2cc(C)ccn12,–,–,41.6%,100%,–,–
COc1cccc(CNC(=O)c2c(C)nc3cc(C)ccn23)c1,–,–,94%,100%,–,–
COc1ccc(CNC(=O)c2c(C)nc3cc(C)ccn23)cc1,–,–,33.6%,100%,–,–
Cc1ccn2c(C(=O)NCc3ccc(Cl)cc3)c(C)nc2c1,–,–,80.7%,94.3%,–,–
O=C(NCc1ccccc1)c1coc(-c2ccccc2)n1,> 65 µM,59 µM,–,–,> 40 µM,–
O=C(OCc1ccccc1)[C@@H]1CSC(c2ccccc2)=N1,12.9 µM,3.5 µM,–,–,11.6 µM,> 128 µM
O=C(OCc1ccccc1)c1cc(-c2ccccc2)[nH]n1,3.5 µM,> 64 µM,–,–,> 38 µM,> 128 µM
COc1ccc(-c2ccc(C(=O)OCc3ccccc3)cn2)cc1,1.9 µM,–,–,–,9.5 µM,–
Cc1nc2ncccn2c1C(=O)OCc1ccccc1,2.3 µM,–,–,–,4.7 µM,> 50 µM
Cc1cc2nc(C)c(C(=O)OCc3ccccc3)n2c(C)n1,1.1 µM,–,–,–,5.3 µM,> 50 µM
COc1ccc(C2=N[C@H](C(=O)NCc3ccc(OC)c(OC)c3)CO2)cc1,> 128 µM,> 128 µM,–,–,–,–
O=C(NC1CCCCC1)[C@@H]1COC(c2ccc(OC(F)(F)F)cc2)=N1,60 µM,> 64 µM,–,–,–,–
CCCCCCNC(=O)[C@@H]1COC(c2ccc(OC(F)(F)F)cc2)=N1,31 µM,> 64 µM,–,–,–,–
COc1ccc(CNC(=O)c2coc(-c3ccccc3)n2)cc1OC,81 µM,> 128 µM,–,–,–,–
O=C(NC1CCCCC1)c1coc(-c2ccccc2)n1,14 µM,30 µM,–,–,–,–

SMILES,MIC90 [1],MIC90 [2],"remaining at 0.25 h, 20 µM [3]","remaining at 0.25 h, 50 µM [4]",MIC90 [5],IC50 (Vero)
CCCCCCNC(=O)c1coc(-c2ccccc2)n1,22 µM,18 µM,–,–,–,–
COc1ccc(CNC(=O)[C@@H]2CSC(c3ccccc3)=N2)cc1OC,80 µM,> 128 µM,–,–,–,–
O=C(NC1CCCCC1)[C@@H]1CSC(c2ccccc2)=N1,46 µM,56 µM,–,–,–,–
CCCCCCNC(=O)[C@@H]1CSC(c2ccccc2)=N1,23 µM,58 µM,–,–,–,–
COc1ccc(CNC(=O)c2csc(-c3ccccc3)n2)cc1OC,58 µM,64 µM,–,–,–,–
O=C(NC1CCCCC1)c1csc(-c2ccccc2)n1,15 µM,15 µM,3.3%,3.3%,–,–
CCCCCCNC(=O)c1csc(-c2ccccc2)n1,14 µM,60 µM,18.9%,0.1%,–,–
CCc1ccccc1COC(=O)c1c(C)nc2cc(C)ccn12,–,–,37%,100%,–,–
Cc1ccn2c(C(=O)NCc3ccccc3Cl)c(C)nc2c1,–,–,58.9%,97.2%,–,–
CC(C)(C)OC(=O)c1coc(-c2ccccc2)n1,> 64 µM,> 64 µM,42%,–,–,–
CCC(=O)c1ccccc1OC(=O)c1coc(-c2ccccc2)n1,–,–,8.7%,1.8%,–,–
Cc1cccc(OC(=O)c2coc(-c3ccccc3)n2)c1C,–,–,4.9%,2%,–,–
O=C(Oc1cccc2c1CCCC2)c1coc(-c2ccccc2)n1,–,–,14.5%,1.8%,–,–
Cc1cc(C)c(OC(=O)c2coc(-c3ccccc3)n2)c(C)c1,–,–,22%,1.4%,–,–
O=C(Oc1c(Cl)cc(Cl)cc1Cl)c1coc(-c2ccccc2)n1,–,–,15.5%,1.3%,–,–
O=C(Oc1ccccc1N1CCOCC1)c1coc(-c2ccccc2)n1,–,–,5.4%,0.7%,–,–
O=C(Oc1ccccc1N1CCCC1)c1coc(-c2ccccc2)n1,–,–,11.2%,0.1%,–,–
CCC(C)c1ccccc1OC(=O)c1coc(-c2ccccc2)n1 (stereo unspecified),–,–,8.3%,0.2%,–,–
O=C(Oc1ccc(Cl)cc1Cl)c1coc(-c2ccccc2)n1,–,–,17.3%,0.8%,–,–
Cc1ccccc1OC(=O)c1coc(-c2ccccc2)n1,–,–,13.4%,1.5%,–,–
CCCc1ccccc1OC(=O)c1coc(-c2ccccc2)n1,–,–,5.4%,0.9%,–,–
CC(C)(C)c1cccc(C(C)(C)C)c1OC(=O)c1coc(-c2ccccc2)n1,–,–,5.3%,1.3%,–,–
Cc1ccc(Cl)c(OC(=O)c2coc(-c3ccccc3)n2)c1,–,–,14%,0.9%,–,–
CC(C)(C)c1ccccc1OC(=O)c1coc(-c2ccccc2)n1,–,–,6.9%,0.7%,–,–
CCc1ccccc1OC(=O)c1coc(-c2ccccc2)n1,–,–,8.5%,2.1%,–,–
O=C(Oc1ccccc1C(F)(F)F)c1coc(-c2ccccc2)n1,–,–,10.7%,1.2%,–,–
Cc1ccc(COC(=O)c2coc(-c3ccccc3)n2)c(C)c1,–,–,16.9%,1.4%,–,–

SMILES,MIC90 [1],MIC90 [2],"remaining at 0.25 h, 20 µM [3]","remaining at 0.25 h, 50 µM [4]",MIC90 [5],IC50 (Vero)
C[C@H](OC(=O)c1coc(-c2ccccc2)n1)c1ccccc1,–,–,5%,5%,–,–
Cc1cc(C)c(COC(=O)c2coc(-c3ccccc3)n2)c(C)c1,–,–,18.1%,5.6%,–,–
Cc1ccccc1COC(=O)c1coc(-c2ccccc2)n1,–,–,10.9%,3.1%,–,–
O=C(OCc1ccccc1C(F)(F)F)c1coc(-c2ccccc2)n1,–,–,7.8%,0.8%,–,–
CCc1ccccc1COC(=O)c1coc(-c2ccccc2)n1,–,–,3.2%,3.2%,–,–
CCCCCCCCOC(=O)c1coc(-c2ccccc2)n1,–,–,13.1%,1.1%,–,–
O=C(OCC1CC1)c1coc(-c2ccccc2)n1,–,–,3.3%,1.5%,–,–
O=C(OC1CCCCC1)c1coc(-c2ccccc2)n1,–,–,12.1%,0.5%,–,–
O=C(Oc1cccc(C(F)(F)F)c1)c1coc(-c2ccccc2)n1,–,–,13%,5.5%,–,–
O=C(Oc1ccccc1)c1coc(-c2ccccc2)n1,–,–,0.2%,0.2%,–,–
CCOC(=O)c1c(C(F)(F)F)nc2ccccn12,> 128 µM,> 128 µM,–,–,–,–
CCOC(=O)c1cnc2cc(C)c(N)cn12,> 128 µM,> 128 µM,–,–,–,–
CCOC(=O)c1c(C)nc2c(C3CCCN3C)cccn12 (stereo unspecified),> 64 µM,> 64 µM,–,–,–,–
CCOC(=O)c1c(C)nc2ccc(Cl)cn12,93.5 µM,> 101 µM,–,–,–,–
CCOC(=O)c1coc(-c2ccccc2)n1,19.5 µM,7.5 µM,–,–,–,–
CCOC(=O)c1nc(-c2ccccc2)oc1C(F)(F)F,> 128 µM,> 128 µM,–,–,–,–
CCOC(=O)c1nc(-c2ccccc2)oc1C,> 128 µM,124 µM,–,–,–,–
CCOC(=O)c1csc(-c2ccc(C)cc2)n1,61 µM,79 µM,–,–,–,–
CCOC(=O)c1csc(-c2cccc(C(F)(F)F)c2)n1,59 µM,61 µM,–,–,–,–
CCOC(=O)c1csc(-c2cccc(Cl)c2Cl)n1,41 µM,39 µM,–,–,–,–
CCOC(=O)c1n[nH]c(-c2cccc(C)c2)c1N,> 128 µM,> 128 µM,–,–,–,–
CCOC(=O)c1nn(Cc2ccccc2)cc1N,126 µM,> 128 µM,–,–,–,–
CCOC(=O)c1cc(-c2ccc([N+](=O)[O-])cc2)[nH]n1,> 128 µM,> 128 µM,–,–,–,–
CCOC(=O)c1c(-c2ccccc2)nc2ccc(C)cn12,55.1 µM,41 µM,–,–,–,–
CO[C@H]1/C=C/O[C@@]2(C)Oc3c(C)c(O)c4c(O)c(c(/C=N/N5CCN(C)CC5)c(O)c4c3C2=O)NC(=O)/C(C)=C\C=C\[C@H](C)[C@H](O)[C@@H](C)[C@@H](O)[C@@H](C)[C@H](OC(C)=O)[C@@H]1C [RIFAMPIN],0.09 µM,0.2 µM,–,–,0.04 µM,–
